Laboratory results published in ChEMBL document CHEMBL4145447, “4-arylamidobenzyl substituted 5-bromomethylene-2(5H)-furanones for chronic bacterial infection” (Eur J Med Chem, 2018).

Tests used:
[1] = target: Elastase (Pseudomonas aeruginosa (strain ATCC 15692 / PAO1 / 1C / PRS 101 / LMG12228)) (UniProt P14756); assay: Inhibition of Pseudomonas aeruginosa PAO1 GFP-fused quorum sensing lasB at 10 uM measured every 15 mins up to 12 hrs by GFP reporter gene assay relative to control
In short: (§1)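 GFP reporter strains of P. aeruginosa PAO1 (lasB-, rhlA- or pqsA-promoter fused to unstable gfp(ASV)) grown overnight in LB at 37 °C, 200 rpm, 18 h, then diluted 1:100. Culture mixed 1:1 with compound diluted in LB from 10 mM DMSO stock (0.1% DMSO final). Fluorescence (ex 485/em 528 nm) read every 15 min at 37 °C for ≥12 h.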

[2] = test system: Pseudomonas aeruginosa PAO1; assay: Inhibition of Pseudomonas aeruginosa PAO1 GFP-fused quorum sensing rhlA at 10 uM measured every 15 mins up to 12 hrs by GFP reporter gene assay relative to control; in short: as §1
[3] = target: T1, Anthranilate--CoA ligase (Pseudomonas aeruginosa (strain ATCC 15692 / DSM 22644 / CIP 104116 /JCM 14847 / LMG 12228 / 1C / PRS 101 / PAO1)) (UniProt Q9I4X3); assay: Inhibition of Pseudomonas aeruginosa PAO1 GFP-fused quorum sensing pqsA at 10 uM measured every 15 mins up to 12 hrs by GFP reporter gene assay relative to control; in short: as §1
T1 sequence (whole entry): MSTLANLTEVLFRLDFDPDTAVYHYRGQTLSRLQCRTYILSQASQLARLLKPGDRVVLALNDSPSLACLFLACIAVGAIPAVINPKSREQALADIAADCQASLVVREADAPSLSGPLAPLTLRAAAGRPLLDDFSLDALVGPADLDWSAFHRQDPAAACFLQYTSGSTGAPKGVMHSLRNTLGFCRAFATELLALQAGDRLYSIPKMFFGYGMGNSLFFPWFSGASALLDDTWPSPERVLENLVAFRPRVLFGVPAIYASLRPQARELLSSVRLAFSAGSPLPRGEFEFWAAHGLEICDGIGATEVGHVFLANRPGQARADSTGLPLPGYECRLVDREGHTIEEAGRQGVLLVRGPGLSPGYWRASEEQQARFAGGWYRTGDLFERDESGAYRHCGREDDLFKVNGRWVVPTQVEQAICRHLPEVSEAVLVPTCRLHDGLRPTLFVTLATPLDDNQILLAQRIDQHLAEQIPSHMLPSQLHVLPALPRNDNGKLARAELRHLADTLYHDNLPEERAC

RAW264.7 [4] = assay: Anti-inflammatory activity in mouse RAW264.7 cells assessed as inhibition of LPS-induced NO production at 10 uM preincubated for 2 hrs followed by LPS stimulation and measured after 48 hrs by Griess method relative to control; type: functional
In short: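 RAW264.7 cells seeded at 5 × 10^4/well and cultured 18 h, then given 10 µM compound plus LPS 100 ng/mL for 48 h at 37 °C. Supernatant mixed 1:1 with Griess reagent (1% sulfanilamide, 0.1% naphthylethylenediamine in 5% phosphoric acid) for 10 min; nitrite read at OD540.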

[5] = Cytotoxicity against mouse RAW264.7 cells assessed as cell viability at 10 uM after 48 hrs by MTT assay relative to control; type: cell-based; conditions: read-out: Activity
In short: (§2)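 MTT viability: RAW264.7 cells (4 × 10^4/well) in DMEM + 10% FBS exposed to compounds diluted in DMEM for 48 h. MTT 0.5 mg/mL added for 4 h in the dark, formazan dissolved in DMSO, read at 570 nm. Viability = treated/medium-only control × 100; three independent experiments.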

RAW264.7 [6] = assay: Anti-inflammatory activity in mouse RAW264.7 cells assessed as inhibition of LPS-induced TNF-alpha production by measuring TNF-alpha level at 10 uM preincubated for 2 hrs followed by LPS stimulation and measured after 6 hrs by ELISA (reference value: 11922 +/- 628.4 pg/ml); type: functional
RAW264.7 [7] = assay: Anti-inflammatory activity in mouse RAW264.7 cells assessed as inhibition of LPS-induced TNF-alpha production by measuring TNF-alpha level at 10 uM preincubated for 2 hrs followed by LPS stimulation and measured after 12 hrs by ELISA (reference value: 21561.3 +/- 857 pg/ml); type: functional
RAW264.7 [8] = assay: Anti-inflammatory activity in mouse RAW264.7 cells assessed as inhibition of LPS-induced TNF-alpha production by measuring TNF-alpha level at 10 uM preincubated for 2 hrs followed by LPS stimulation and measured after 24 hrs by ELISA (reference value: 24216 +/- 498.7 pg/ml); type: functional
RAW264.7 [9] = assay: Anti-inflammatory activity in mouse RAW264.7 cells assessed as inhibition of LPS-induced IL-6 production by measuring […] level at 10 uM preincubated for 2 hrs followed by LPS stimulation and measured after 6 hrs by ELISA (reference value: 94.6 +/- 5.9 pg/ml); type: functional
RAW264.7 [10] = assay: Anti-inflammatory activity in mouse RAW264.7 cells assessed as inhibition of LPS-induced IL-6 production by measuring […] level at 10 uM preincubated for 2 hrs followed by LPS stimulation and measured after 12 hrs by ELISA (reference value: 175.2 +/- 10.2 pg/ml); type: functional
Mus musculus [11] = assay: Anti-inflammatory activity in LPS-induced sepsis shock mouse model assessed as survival rate at 20 mg/kg, iv pretreated daily for 5 days followed LPS treatment on day 5 at 1 hr post last dose and measured after 7 days relative to control; type: functional
In short: (§3)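 Male SPF mice, randomly grouped, dosed i.v. with compound dissolved in DMSO and diluted in physiological saline; vehicle group given a similar volume. LPS was injected on day 5, 1 h after the last administration. Survival was recorded every 12 h for 7 days after LPS, with 11 animals per group per figure legend.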

Mus musculus [12] = assay: Anti-inflammatory activity in LPS-induced sepsis shock mouse model assessed as survival rate at 1 mg/kg, iv pretreated daily for 5 days followed LPS treatment on day 5 at 1 hr post last dose and measured after 7 days relative to control; type: functional; in short: as §3
RAW264.7 [13] = assay: Anti-inflammatory activity in mouse RAW264.7 cells assessed as inhibition of LPS-induced IL-6 production by measuring IL-6 level at 10 uM preincubated for 2 hrs followed by LPS stimulation and measured after 24 hrs by ELISA (reference value: 407.6 +/- 16.7 pg/ml)
[14] = Cytotoxicity against mouse RAW264.7 cells assessed as cell viability at 5 uM after 48 hrs by MTT assay relative to control; type: cell-based; conditions: read-out: Activity; in short: as §2

Elastase (Pseudomonas aeruginosa (strain ATCC 15692 / PAO1 / 1C / PRS 101 / LMG12228)), sequence (P14756 198-498 limits assumed): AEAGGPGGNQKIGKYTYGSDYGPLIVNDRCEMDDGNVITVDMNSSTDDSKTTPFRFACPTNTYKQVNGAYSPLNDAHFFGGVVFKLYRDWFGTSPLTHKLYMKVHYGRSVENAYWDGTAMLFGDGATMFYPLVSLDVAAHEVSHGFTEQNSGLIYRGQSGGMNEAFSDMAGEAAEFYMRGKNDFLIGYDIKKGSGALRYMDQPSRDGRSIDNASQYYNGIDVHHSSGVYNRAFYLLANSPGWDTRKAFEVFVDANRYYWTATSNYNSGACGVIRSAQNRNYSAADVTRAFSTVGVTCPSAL

SMILES | inhibition [1] [%] | inhibition [2] [%] | inhibition [3] [%] | inhibition at 10 µM (RAW264.7 [4]) [%] | also measured
O=C1C=C(Cc2ccc(NC(=O)c3cccs3)cc2)C(=C(Br)Br)O1 | 20 | 19.6 | 26.4 | 39.9 | –
CN(CCOc1ccc(CC2SC(=O)NC2=O)cc1)c1ccccn1 (stereo not given) [ROSIGLITAZONE] | 7.43 | 15.5 | 9.19 | 16.6 | viability at 48 h, 10 µM [5]: 99%; Activity (RAW264.7 [6]): 11311.3 pg/mL; Activity (RAW264.7 [7]): 20616 pg/mL; Activity (RAW264.7 [8]): 22226 pg/mL; Activity (RAW264.7 [9]): 64.8 pg/mL; Activity (RAW264.7 [10]): 140 pg/mL; survival at 20 mg/kg (Mus musculus [11]): 45.5%; survival at 1 mg/kg (Mus musculus [12]): 36.5%; Activity (RAW264.7 [13]): 345.6 pg/mL
O=C(Cc1ccccc1)Nc1ccc(CC2=CC(=O)OC2=C(Br)Br)cc1 | 19.2 | 19.2 | 24.8 | 44.1 | –
O=C(/C=C/c1ccccc1)Nc1ccc(CC2=CC(=O)OC2=C(Br)Br)cc1 | 9.48 | 18.1 | 16.2 | 54.4 | –
O=C(Cc1c(Cl)cccc1Cl)Nc1ccc(CC2=CC(=O)OC2=CBr)cc1 | 16.9 | 15.2 | 17.6 | 66.6 | –
COc1ccc(CC(=O)Nc2ccc(CC3=CC(=O)OC3=C(Br)Br)cc2)cc1 | 11.8 | 13.8 | 20.6 | 25.2 | –
Cc1ccc(CC(=O)Nc2ccc(CC3=CC(=O)OC3=C(Br)Br)cc2)cc1 | 14.2 | 16.4 | 24.5 | 19 | –
COc1ccc2c(c1)c(CC(=O)O)c(C)n2C(=O)c1ccc(Cl)cc1 [INDOMETHACIN] | – | – | – | 29.4 | Activity (RAW264.7 [6]): 10850 pg/mL; Activity (RAW264.7 [7]): 19664 pg/mL; Activity (RAW264.7 [8]): 20772 pg/mL; Activity (RAW264.7 [9]): 59.6 pg/mL; Activity (RAW264.7 [10]): 120.7 pg/mL; Activity (RAW264.7 [13]): 286.6 pg/mL
COc1ccc(C=CC(=O)Nc2ccc(CC3=CC(=O)O/C3=C/Br)cc2)cc1 | 12.2 | 10.6 | 24.3 | 61 | –
COc1ccc(/C=C/C(=O)Nc2ccc(CC3=CC(=O)OC3=C(Br)Br)cc2)cc1 | 5.03 | 12.9 | 21.9 | 44.3 | –
COc1ccc(CC(=O)Nc2ccc(CC3=CC(=O)OC3=CBr)cc2)cc1 | 14.8 | 11.8 | 26.4 | 39.3 | –
COc1cc(CC(=O)Nc2ccc(CC3=CC(=O)OC3=C(Br)Br)cc2)cc(OC)c1OC | 9.79 | 7.66 | 19.5 | 21.2 | –
COc1cc(CC(=O)Nc2ccc(CC3=CC(=O)OC3=CBr)cc2)cc(OC)c1OC | 8.53 | 5.57 | 20.3 | 34.3 | –
O=C(Nc1ccccc1)c1cc([N+](=O)[O-])ccc1Cl | – | – | – | – | viability at 48 h, 5 µM [14]: 99.1%
O=C1C=C(Cc2ccc(NC(=O)c3ccco3)cc2)C(=C(Br)Br)O1 | 22.9 | 23.6 | 34.6 | 44.5 | –
O=C(Cc1c(Cl)cccc1Cl)Nc1ccc(CC2=CC(=O)OC2=C(Br)Br)cc1 | 19.1 | 19.2 | 19.3 | 53.5 | –
O=C1C=C(Cc2ccc(NC(=O)c3ccccc3)cc2)C(=C(Br)Br)O1 | 21.2 | 20.2 | 28.2 | 30.3 | –
O=C(Cc1ccc(Br)cc1)Nc1ccc(CC2=CC(=O)OC2=C(Br)Br)cc1 | 10.4 | 20 | 27.9 | 50.7 | –
O=C1C=C(Cc2ccc(NC(=O)c3cccs3)cc2)C(=CBr)O1 | 10.2 | 23.9 | 20.3 | 54.2 | –
O=C1C=C(Cc2ccc(NC(=O)c3ccco3)cc2)C(=CBr)O1 | 17.3 | 13.6 | 20.4 | 59.9 | –
O=C(Cc1ccc(F)cc1)Nc1ccc(CC2=CC(=O)OC2=C(Br)Br)cc1 | 9.49 | 15.9 | 20 | 59.2 | –
O=C1C=C(Cc2ccc(NC(=O)c3ccccc3)cc2)C(=CBr)O1 | 16.1 | 17.2 | 34.5 | 46.2 | –
O=C1C=C(Br)/C(=C/Br)O1 | 21.4 | 24 | 20.2 | – | –
O=C(CCc1ccccc1)Nc1ccc(CC2=CC(=O)OC2=CBr)cc1 | 14.9 | 15.2 | 20.6 | 64.8 | –
O=C(Cc1ccccc1)Nc1ccc(CC2=CC(=O)OC2=CBr)cc1 | 18 | 17.3 | 25.8 | 59.5 | –
O=C(CCc1ccccc1)Nc1ccc(CC2=CC(=O)OC2=C(Br)Br)cc1 | 11 | 19.5 | 22.9 | 48.1 | –
O=C(Cc1ccc(Br)cc1)Nc1ccc(CC2=CC(=O)OC2=CBr)cc1 | 24.9 | 17.2 | 40.8 | 64.9 | –
Cc1ccc(CC(=O)Nc2ccc(CC3=CC(=O)OC3=CBr)cc2)cc1 | 19 | 18.2 | 29.8 | 29.4 | –
